Laboratory results published in ChEMBL document CHEMBL2034908, “Isoxazolo(aza)naphthoquinones: a new class of cytotoxic Hsp90 inhibitors” (Eur J Med Chem, 2012).
Calls of active or inactive are those of the source. No cut-off for these calls is given here.

System: NCI-H460
Assay: Cytotoxicity against human NCI-H460 cells after 72 hrs
Type: functional, cell-based
Conditions: NCI-H460, 72 h
How it was run: (§1)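 Compounds were dissolved fresh in DMSO and diluted in culture medium. Cells were exposed for 72 h at 37 °C in medium with 10% heat-inactivated FBS under 5% CO2. IC50 reported ± SD. STO cells were grown in 50/50 DMEM-Ham's F12 with 10% FBS and 2 mM L-Gln.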

Compound	IC50 [nM]
Cl.O=C1c2ccncc2C(=O)c2c(-c3ccc(OCCN4CCOCC4)cc3)noc21	41
O=C1c2ccccc2C(=O)c2c(-c3ccccc3O)noc21	> 1000
O=C1c2ccccc2C(=O)c2c(-c3ccccc3)noc21	120
O=C1c2ccccc2C(=O)c2c(-c3cc(Cl)c(O)cc3O)noc21	> 1000
O=C1c2ccccc2C(=O)c2c(-c3cccc[n+]3Cc3ccccc3)noc21.[Br-]	> 1000
CC(=O)Oc1cccc2c1C(=O)c1c(-c3ccc(F)cc3)noc1C2=O	78
COc1ccccc1-c1noc2c1C(=O)c1ccccc1C2=O	290
O=C1c2ccccc2C(=O)c2c(-c3ccc[n+](Cc4cnccn4)c3)noc21.[Br-]	46
COc1ccc(-c2noc3c2C(=O)c2ccccc2C3=O)cc1	650
COc1ccc(-c2noc3c2C(=O)c2cnccc2C3=O)cc1	446
O=C1c2ccncc2C(=O)c2c(-c3ccncc3)noc21	85
COc1ccc(-c2noc3c(OC(C)=O)c4ccccc4c(OC(C)=O)c23)cc1	> 1000
O=C1c2cccc(O)c2C(=O)c2c(-c3cc[n+](Cc4ccccc4)cc3)noc21.[Br-]	880
COc1cc(OC)c(-c2noc3c2C(=O)c2ccccc2C3=O)cc1Cl	880
O=C1c2ccccc2C(=O)c2c(-c3cc[n+](Cc4ccccc4)cc3)noc21.[Br-]	18
O=C1c2cccc(O)c2C(=O)c2c(-c3ccc(F)cc3)noc21	124
COc1cccc2c1C(=O)c1c(-c3ccncc3)noc1C2=O	880
O=C1c2ccccc2C(=O)c2c(-c3cc[n+](Cc4cnccn4)cc3)noc21.[Br-]	17

System: A-431
Assay: Antitumor activity against human A431 cells xenografted in athymic nude Swiss mouse assessed as tumor growth inhibition at 10 mg/kg, po qd for 4 days per week for 3 weeks
Type: functional
Conditions: read-out: GI
How it was run: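 Female athymic Swiss nude mice, 8–10 weeks old, bearing A431 squamous carcinoma xenografts. Drug dissolved in physiologic saline and given orally at 10 mg/kg, qdx4d/week for 3 weeks. Dosing started when tumours were just palpable. Tumour growth inhibition was assessed.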

Compound	inhibition in vivo at 10 mg/kg [%]
O=C1c2ccccc2C(=O)c2c(-c3cc[n+](Cc4ccccc4)cc3)noc21.[Br-]	50

Target: T1, Heat shock protein HSP90 (Homo sapiens) (UniProt P07900+P08238)
Assay: Inhibition of Hsp90 in human A431 cells assessed as down-regulation of EGFR expression at 22 nM after 24 hrs by Western blotting analysis
Type: cell-based
Conditions: A-431
How it was run: (§2)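 Cells were treated 24 h with drug freshly made in DMSO and diluted in medium with 10% FBS. Where a single level was used, it was 22 nM. Lysates: cells rinsed twice in ice-cold PBS with 0.1 mM orthovanadate, then lysed in hot sample buffer. Protein was quantified by BCA, run on SDS-PAGE and blotted to nitrocellulose. Detection used HRP secondary antibodies and chemiluminescence, with actin as loading control.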

Compound	inhibition
O=C1c2ccccc2C(=O)c2c(-c3cc[n+](Cc4ccccc4)cc3)noc21.[Br-]	Active

System: not listed separately
Assay: Cytotoxicity against human STO cells after 72 hrs
Type: functional, cell-based
Conditions: not given
How it was run: as §1

Compound	IC50 [nM]
Cl.O=C1c2ccncc2C(=O)c2c(-c3ccc(OCCN4CCOCC4)cc3)noc21	54
O=C1c2ccccc2C(=O)c2c(-c3ccccc3O)noc21	3400
O=C1c2ccccc2C(=O)c2c(-c3ccccc3)noc21	20
O=C1c2ccccc2C(=O)c2c(-c3cc(Cl)c(O)cc3O)noc21	1000
O=C1c2ccccc2C(=O)c2c(-c3cccc[n+]3Cc3ccccc3)noc21.[Br-]	2240
CC(=O)Oc1cccc2c1C(=O)c1c(-c3ccc(F)cc3)noc1C2=O	1050
COc1ccccc1-c1noc2c1C(=O)c1ccccc1C2=O	660
O=C1c2ccccc2C(=O)c2c(-c3ccc[n+](Cc4cnccn4)c3)noc21.[Br-]	110
COc1ccc(-c2noc3c2C(=O)c2ccccc2C3=O)cc1	160
COc1ccc(-c2noc3c2C(=O)c2cnccc2C3=O)cc1	92
O=C1c2ccncc2C(=O)c2c(-c3ccncc3)noc21	60
COc1ccc(-c2noc3c(OC(C)=O)c4ccccc4c(OC(C)=O)c23)cc1	1000
O=C1c2cccc(O)c2C(=O)c2c(-c3cc[n+](Cc4ccccc4)cc3)noc21.[Br-]	21600
COc1cc(OC)c(-c2noc3c2C(=O)c2ccccc2C3=O)cc1Cl	135
O=C1c2ccccc2C(=O)c2c(-c3cc[n+](Cc4ccccc4)cc3)noc21.[Br-]	2.2
O=C1c2cccc(O)c2C(=O)c2c(-c3ccc(F)cc3)noc21	610
COc1cccc2c1C(=O)c1c(-c3ccncc3)noc1C2=O	261
O=C1c2ccccc2C(=O)c2c(-c3cc[n+](Cc4cnccn4)cc3)noc21.[Br-]	220

Target: T1, Heat shock protein HSP90 (Homo sapiens)
Assay: Inhibition of Hsp90 in human A431 cells assessed as down-regulation of survivin expression at 22 nM after 24 hrs by Western blotting analysis
Type: cell-based
Conditions: A-431
How it was run: as §2

Compound	inhibition
O=C1c2ccccc2C(=O)c2c(-c3cc[n+](Cc4ccccc4)cc3)noc21.[Br-]	Active

System: NCI-H460
Assay: Cytotoxicity against human NCI-H460 cells at >1 uM after 72 hrs
Type: functional
Conditions: not given

Compound	Activity [%]
COc1ccc(-c2noc3c(OC(C)=O)c4ccccc4c(OC(C)=O)c23)cc1	39

Target: T1, Heat shock protein HSP90 (Homo sapiens)
Assay: Inhibition of Hsp90 in human A431 cells assessed as down-regulation of Cdk4 expression at 22 nM after 24 hrs by Western blotting analysis
Type: cell-based
Conditions: A-431
How it was run: as §2

Compound	inhibition
O=C1c2ccccc2C(=O)c2c(-c3cc[n+](Cc4ccccc4)cc3)noc21.[Br-]	Active

Target: T1, Heat shock protein HSP90 (Homo sapiens)
Assay: Inhibition of Hsp90 in human STO cells assessed as down-regulation of Cdk4 expression at 22 nM after 24 hrs by Western blotting analysis
Type: cell-based
Conditions: not given
How it was run: as §2

Compound	inhibition
O=C1c2ccccc2C(=O)c2c(-c3cc[n+](Cc4ccccc4)cc3)noc21.[Br-]	Active

Target: T1, Heat shock protein HSP90 (Homo sapiens)
Assay: Inhibition of Hsp90 in human A431 cells assessed as down-regulation of Raf expression at 22 nM after 24 hrs by Western blotting analysis
Type: cell-based
Conditions: A-431
How it was run: as §2

Compound	inhibition
O=C1c2ccccc2C(=O)c2c(-c3cc[n+](Cc4ccccc4)cc3)noc21.[Br-]	Active

System: A-431
Assay: Cytotoxicity against human A431 cells after 72 hrs
Type: functional, cell-based
Conditions: A-431, 72 h

Compound	IC50 [nM]
Cl.O=C1c2ccncc2C(=O)c2c(-c3ccc(OCCN4CCOCC4)cc3)noc21	20
O=C1c2ccccc2C(=O)c2c(-c3ccccc3O)noc21	3400
O=C1c2ccccc2C(=O)c2c(-c3ccccc3)noc21	120
O=C1c2ccccc2C(=O)c2c(-c3cc(Cl)c(O)cc3O)noc21	23000
O=C1c2ccccc2C(=O)c2c(-c3cccc[n+]3Cc3ccccc3)noc21.[Br-]	2240
CC(=O)Oc1cccc2c1C(=O)c1c(-c3ccc(F)cc3)noc1C2=O	270
COc1ccccc1-c1noc2c1C(=O)c1ccccc1C2=O	130
O=C1c2ccccc2C(=O)c2c(-c3ccc[n+](Cc4cnccn4)c3)noc21.[Br-]	42
COc1ccc(-c2noc3c2C(=O)c2ccccc2C3=O)cc1	350
COc1ccc(-c2noc3c2C(=O)c2cnccc2C3=O)cc1	98
O=C1c2ccncc2C(=O)c2c(-c3ccncc3)noc21	8.5
COc1ccc(-c2noc3c(OC(C)=O)c4ccccc4c(OC(C)=O)c23)cc1	1300
O=C1c2cccc(O)c2C(=O)c2c(-c3cc[n+](Cc4ccccc4)cc3)noc21.[Br-]	21600
COc1cc(OC)c(-c2noc3c2C(=O)c2ccccc2C3=O)cc1Cl	1400
O=C1c2ccccc2C(=O)c2c(-c3cc[n+](Cc4ccccc4)cc3)noc21.[Br-]	1.6
O=C1c2cccc(O)c2C(=O)c2c(-c3ccc(F)cc3)noc21	290
COc1cccc2c1C(=O)c1c(-c3ccncc3)noc1C2=O	330
O=C1c2ccccc2C(=O)c2c(-c3cc[n+](Cc4cnccn4)cc3)noc21.[Br-]	52

Target: T1, Heat shock protein HSP90 (Homo sapiens)
Assay: Inhibition of Hsp90 in human A431 cells assessed as down-regulation of Akt expression after 24 hrs by Western blotting analysis
Type: cell-based
Conditions: A-431
How it was run: as §2

Compound	inhibition
Cl.O=C1c2ccncc2C(=O)c2c(-c3ccc(OCCN4CCOCC4)cc3)noc21	Dose-dependent effect

Target: T1, Heat shock protein HSP90 (Homo sapiens)
Assay: Inhibition of Hsp90 in human A431 cells assessed as down-regulation of survivin expression after 24 hrs by Western blotting analysis
Type: cell-based
Conditions: A-431
How it was run: as §2

Compound	inhibition
Cl.O=C1c2ccncc2C(=O)c2c(-c3ccc(OCCN4CCOCC4)cc3)noc21	Dose-dependent effect

Target: not listed separately
Assay: Binding affinity to Hsp90 after 4 hrs by GM-FITC based fluorescence polarization assay
Conditions: not given
How it was run: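 Commercial Hsp90 at 30 nM was mixed with GM-FITC tracer at 5 nM and serially diluted compound. Buffer: 20 mM HEPES(K) pH 7.3, 50 mM KCl, 5 mM MgCl2, 20 mM Na2MoO4, 0.01% NP40, with fresh 0.1 mg/ml bovine gamma globulin and 2 mM DTT. Shaken 4 h at 4 °C, then FP read in mP. IC50 is the concentration displacing 50% of tracer, from triplicate wells by nonlinear least-squares fit.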

Compound	IC50 [nM]	pIC50
Cl.O=C1c2ccncc2C(=O)c2c(-c3ccc(OCCN4CCOCC4)cc3)noc21	< 5	8.47
O=C1c2ccccc2C(=O)c2c(-c3ccccc3O)noc21	1550	5.81
O=C1c2ccccc2C(=O)c2c(-c3cc(Cl)c(O)cc3O)noc21	4200	5.38
CC(=O)Oc1cccc2c1C(=O)c1c(-c3ccc(F)cc3)noc1C2=O	1940	–
O=C1c2ccncc2C(=O)c2c(-c3ccncc3)noc21	120	6.92
COc1ccc(-c2noc3c(OC(C)=O)c4ccccc4c(OC(C)=O)c23)cc1	> 100000	–
O=C1c2cccc(O)c2C(=O)c2c(-c3cc[n+](Cc4ccccc4)cc3)noc21.[Br-]	98	7.01
O=C1c2cccc(O)c2C(=O)c2c(-c3ccc(F)cc3)noc21	290	6.54

The next lines start with the values.

IC50 [nM]	pIC50	Compound
7850	5.11	O=C1c2ccccc2C(=O)c2c(-c3ccccc3)noc21
200000	3.7	O=C1c2ccccc2C(=O)c2c(-c3cccc[n+]3Cc3ccccc3)noc21.[Br-]
200000	3.7	COc1ccccc1-c1noc2c1C(=O)c1ccccc1C2=O
510	6.29	O=C1c2ccccc2C(=O)c2c(-c3ccc[n+](Cc4cnccn4)c3)noc21.[Br-]
5840	–	COc1ccc(-c2noc3c2C(=O)c2ccccc2C3=O)cc1
1600	5.61	COc1ccc(-c2noc3c2C(=O)c2cnccc2C3=O)cc1
> 100000	–	COc1cc(OC)c(-c2noc3c2C(=O)c2ccccc2C3=O)cc1Cl
34	7.47	O=C1c2ccccc2C(=O)c2c(-c3cc[n+](Cc4ccccc4)cc3)noc21.[Br-]
1900	5.72	COc1cccc2c1C(=O)c1c(-c3ccncc3)noc1C2=O
680	6.17	O=C1c2ccccc2C(=O)c2c(-c3cc[n+](Cc4cnccn4)cc3)noc21.[Br-]

Target: T1, Heat shock protein HSP90 (Homo sapiens)
Assay: Inhibition of Hsp90 in human A431 cells assessed as up-regulation of Hsp70 in human A431 cells after 24 hrs by Western blotting analysis
Type: cell-based
Conditions: A-431
How it was run: as §2

Compound	inhibition
Cl.O=C1c2ccncc2C(=O)c2c(-c3ccc(OCCN4CCOCC4)cc3)noc21	Dose-dependent effect
O=C1c2ccccc2C(=O)c2c(-c3cc[n+](Cc4ccccc4)cc3)noc21.[Br-]	Dose-dependent effect

Target: T1, Heat shock protein HSP90 (Homo sapiens)
Assay: Inhibition of Hsp90 in human STO cells assessed as down-regulation of Raf expression at 22 nM after 24 hrs by Western blotting analysis
Type: cell-based
Conditions: not given
How it was run: as §2

Compound	inhibition
O=C1c2ccccc2C(=O)c2c(-c3cc[n+](Cc4ccccc4)cc3)noc21.[Br-]	Active

Target: T1, Heat shock protein HSP90 (Homo sapiens)
Assay: Inhibition of Hsp90 in human A431 cells assessed as down-regulation of EGFR expression after 24 hrs by Western blotting analysis
Type: cell-based
Conditions: A-431
How it was run: as §2

Compound	inhibition
Cl.O=C1c2ccncc2C(=O)c2c(-c3ccc(OCCN4CCOCC4)cc3)noc21	Dose-dependent effect

Target: T1, Heat shock protein HSP90 (Homo sapiens)
Assay: Inhibition of Hsp90 in human STO cells assessed as down-regulation of survivin expression at 22 nM after 24 hrs by Western blotting analysis
Type: cell-based
Conditions: not given
How it was run: as §2

Compound	inhibition
O=C1c2ccccc2C(=O)c2c(-c3cc[n+](Cc4ccccc4)cc3)noc21.[Br-]	Active

Target: T1, Heat shock protein HSP90 (Homo sapiens)
Assay: Inhibition of Hsp90 in human A431 cells assessed as down-regulation of Cdk4 expression after 24 hrs by Western blotting analysis
Type: cell-based
Conditions: A-431
How it was run: as §2

Compound	inhibition
Cl.O=C1c2ccncc2C(=O)c2c(-c3ccc(OCCN4CCOCC4)cc3)noc21	Dose-dependent effect
